Experimental data reported in paper PMC6001651 (International Journal of Biological Sciences, 2018).
Where no end group is shown, it is not given here.

Assays:
S. aureus (NCTC 10788) = assay: Antimicrobial assay; assay type: cell-based
In short: (§1)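 Each organism was grown in Mueller-Hinton broth, and 10^5 CFU/mL were exposed to test compound at 1–512 μM in two-fold dilutions. Plates were incubated at 37 °C in humidified air for 16–24 h. For MBC, 20 µL from each well was plated on Mueller-Hinton agar. MBC was the lowest concentration giving no colonies.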

E. faecalis (NCTC 12697) = assay: Antimicrobial assay; assay type: cell-based
In short: as §1

P. aeruginosa biofilm = assay type: cell-based
[1] = system: five diverse human cancer cell lines; assay: MTT anti-cancer assay, summary over five cancer cell lines; assay type: cell-based; settings: read-out: IC50s over the cancer cell lines
In short: (§2)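 Cells were seeded at 5000/well, grown 24 h at 37 °C in 5% CO2, then serum-starved for 6 h. Test compound at ten-fold concentrations from 10^-4 to 10^-9 M in serum-free medium was added for 24 h. MTT (5 mg/ml solution) was added for 4–6 h, formazan was dissolved in DMSO and OD was read at 550 nm. IC50 came from normalised curves; three independent experiments, mean ± s.d.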

[2] = system: human glioblastoma astrocytoma U251MG; assay: MTT anti-cancer assay; assay type: cell-based; settings: U251-MG, 24 h
In short: as §2

S. aureus biofilm = assay type: cell-based
[3] = system: all the microorganisms that we examined; assay: Antimicrobial assays, summary over all microorganisms examined; assay type: cell-based
In short: as §1

melanocyte MDA-MB-435S = assay: MTT anti-cancer assay; assay type: cell-based, human; settings: MBD-MB-435S, 24 h
In short: as §2

[4] = system: biofilm formation by S. aureus and P. aeruginosa; assay type: cell-based
E. coli (NCTC 10418) = assay: Antimicrobial assay; assay type: cell-based
In short: as §1

[5] = system: P. aeruginosa (ATCC 27853); assay: Antimicrobial assay; assay type: cell-based
In short: as §1

Haemolysis assay = assay type: cell-based; settings: horse erythrocytes, 2% suspension
In short: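 A 2% horse erythrocyte suspension in PBS was incubated with test compound at 1–512 μM for 2 h at 37 °C, with PBS and 1% Triton X-100 as controls. After centrifugation at 900× g for 5 min, supernatant absorbance was read at 550 nm. HC50 was calculated from normalised curves.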

[6] = system: methicillin-resistant S. aureus (MRSA; ATCC 12493); assay: Antimicrobial assay; assay type: cell-based
In short: as §1

[7] = system: human breast cancer MCF-7; assay: MTT anti-cancer assay; assay type: cell-based; settings: MCF-7, 24 h
In short: as §2

[8] = system: normal human microvessel endothelial cells HMEC-1; assay: MTT assay on normal cells; assay type: cell-based
In short: as §2

[9] = system: human prostate carcinoma PC-3; assay: MTT anti-cancer assay; assay type: cell-based; settings: PC-3, 24 h
In short: as §2

Stability in serum = assay type: in vitro ADME; settings: 10% FBS in RPMI-1640, 37 °C
In short: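 Test compound at 50 μM was incubated in RPMI-1640 with 10% FBS at 37 °C for 24 h. Every 4 h, an aliquot was mixed with two volumes of 96% ethanol, held at 4 °C for 15 min and spun at 18,000× g for 2 min. Supernatants were analysed by RP-HPLC and MALDI-TOF. % remaining was the peak area relative to a serum-free stock; three independent experiments, mean ± s.d.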

[10] = system: non-small cell lung cancer H157; assay: MTT anti-cancer assay; assay type: cell-based, human; settings: H157, 24 h
In short: as §2

C. albicans (NCTC 1467) = assay: Antimicrobial assay; assay type: cell-based
In short: as §1

Circular dichroism = assay type: physicochemical; settings: 100 µM peptide, 20 °C
In short: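 Test compound at 100 µM was dissolved in 10 mM ammonium acetate or in 50% TFE (v/v in 10 mM ammonium acetate) and read in a 1-mm cuvette. Spectra covered 190–260 nm at 20 °C, with three accumulations, 200 nm/min scan speed, 1 nm bandwidth and 0.5 nm data pitch. % α-helix was estimated by K2D on DichroWeb.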

In the case of RKKRRQRRRLNLKALLAVAKKIL-NH2 [tMP-C], the MBC (S. aureus (NCTC 10788)) is reported as 4 µM, the MIC (S. aureus (NCTC 10788)) is reported as 4 µM and the MBC (E. faecalis (NCTC 12697)) is reported as 16 µM. The MIC (E. faecalis (NCTC 12697)) was 8 µM, the MBIC (P. aeruginosa biofilm; P. aeruginosa biofilm formation) was 8 µM and the MBEC (P. aeruginosa biofilm; P. aeruginosa existing biofilm) was 128 µM. The IC50 [1] was less than 4 µM, the IC50 [2] was 3.36 µM and the MBIC (S. aureus biofilm; S. aureus biofilm formation) was 32 µM. The MBEC (S. aureus biofilm; S. aureus existing biofilm) was 256 µM, the “MIC and MBC values” [3] was “at most 16 µM” and the IC50 (melanocyte MDA-MB-435S) was 3.86 µM. The “maximum MBIC” value [4] was 32 µM, the MBC (E. coli (NCTC 10418)) was 2 µM and the MIC (E. coli (NCTC 10418)) was 2 µM. It also gave an MBC [5] of 4 µM, an MIC [5] of 4 µM and an HC50 at 2 h (Haemolysis assay) of 77.9 µM. The MBC [6] was 8 µM, the MIC [6] was 4 µM and the IC50 [7] was 3.7 µM. It also gave an inhibitory effect ([8]; HMEC-1, concentration of 10 µM) of 60%, an IC50 ([8]; HMEC-1 normal cells, 24 h, MTT) of 9.18 µM and an IC50 [9] of 3.86 µM. For the same substance, the “serum stability (in words)” value (Stability in serum) was “poor serum stability”, the IC50 [10] was 2.79 µM and the MBC (C. albicans (NCTC 1467)) was 2 µM. For the same substance, the MIC (C. albicans (NCTC 1467)) was 2 µM, the “% α-helix 10 mM NH4AC” value (Circular dichroism; 10 mM NH4AC buffer) was 9% and the “% α-helix 50% TFE (v/v)” value (Circular dichroism; 50% TFE in 10 mM NH4AC) was 28%.
